Measurements as given in ChEMBL document CHEMBL1165941, “Design and synthesis of 2,4-disubstituted polyhydroquinolines as prospective antihyperglycemic and lipid modulating agents” (Bioorg Med Chem, 2010).
pIC50: −log10 of the molar value. Activity calls are given as the source filed them. The rule behind the calls is not given here.

Experiments:
[1] = target: T1, Tyrosine-protein phosphatase non-receptor type 1 (Homo sapiens) (UniProt P18031); assay: Inhibition of PTP1B assessed as p-nitrophenolate ion production at 100 uM pretreated for 10 mins measured after 30 mins
T1 sequence (whole entry): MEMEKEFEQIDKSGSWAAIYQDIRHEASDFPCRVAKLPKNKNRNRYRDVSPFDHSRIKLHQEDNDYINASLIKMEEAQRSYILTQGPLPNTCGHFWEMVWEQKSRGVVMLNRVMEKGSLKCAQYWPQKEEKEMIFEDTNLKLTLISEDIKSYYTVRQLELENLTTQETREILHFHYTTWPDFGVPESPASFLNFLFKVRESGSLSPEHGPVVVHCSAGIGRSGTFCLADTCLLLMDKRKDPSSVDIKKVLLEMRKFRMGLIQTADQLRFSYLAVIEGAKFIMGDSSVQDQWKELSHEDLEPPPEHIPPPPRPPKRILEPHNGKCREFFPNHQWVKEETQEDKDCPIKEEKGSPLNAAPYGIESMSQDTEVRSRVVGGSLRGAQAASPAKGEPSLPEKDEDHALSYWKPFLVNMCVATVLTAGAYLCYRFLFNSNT
Procedure, shortened: (§1)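 PTP1B was preincubated 10 min with compound, with and without 0.01% Triton X-100. Substrate was 10 mM pNPP in 50 mM HEPES pH 7.0 with 1 mM DTT and 2 mM EDTA. After 30 min at 37 °C the reaction was stopped with 0.1 N NaOH and A410 was read. Product was calculated with ε 1.78×10⁴ M⁻¹cm⁻¹. Sodium orthovanadate served as standard. IC50 came from dose–response curves.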

Rattus norvegicus [2] = assay: Antihyperglycemic activity in Charles Foster-Wistar albino rat sucrose loaded model assessed as decrease of blood glucose level at 100 mg/kg, po administered 30 mins before glucose challenge measured up to 120 mins by glucometer; format: functional; parameters: scale not given: the % may be the effect or the level left; conditions: in the assay text read “Sprague-Dawley” for “Charles Foster-Wistar”
Procedure, shortened: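 Sprague–Dawley male rats with blood glucose 60–80 mg/dl, 5–6 per group, received 100 mg/kg orally as a suspension in 1.0% gum acacia; controls received vehicle. Sucrose 10.0 g/kg was given orally 30 min later. Glucose was read by glucometer at 30, 60, 90 and 120 min. Food was withheld. Percent activity came from AUC versus control.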

[3] = Inhibition of glycogen phosphorylase assessed as […] phosphate release at 100 uM after 30 mins
Procedure, shortened: (§2)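 Glycogen phosphorylase was incubated with glycogen, glucose-1-phosphate, NaF and 5′-AMP for 30 min at 37 °C. The reaction was stopped with 10% TCA and 0.1 M sodium acetate. Samples were held overnight at 4 °C, then released Pi was measured.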

[4] = Inhibition of glycogen phosphorylase assessed as inositol phosphate release after 30 mins; procedure, shortened: as §2
[5] = target: Dipeptidyl peptidase 4 (Homo sapiens) (UniProt P27487); assay: Inhibition of DPP4 at 100 uM after 15 mins by spectrofluorimeter
Sequence of Dipeptidyl peptidase 4 (Homo sapiens) (P27487 whole entry, looked up): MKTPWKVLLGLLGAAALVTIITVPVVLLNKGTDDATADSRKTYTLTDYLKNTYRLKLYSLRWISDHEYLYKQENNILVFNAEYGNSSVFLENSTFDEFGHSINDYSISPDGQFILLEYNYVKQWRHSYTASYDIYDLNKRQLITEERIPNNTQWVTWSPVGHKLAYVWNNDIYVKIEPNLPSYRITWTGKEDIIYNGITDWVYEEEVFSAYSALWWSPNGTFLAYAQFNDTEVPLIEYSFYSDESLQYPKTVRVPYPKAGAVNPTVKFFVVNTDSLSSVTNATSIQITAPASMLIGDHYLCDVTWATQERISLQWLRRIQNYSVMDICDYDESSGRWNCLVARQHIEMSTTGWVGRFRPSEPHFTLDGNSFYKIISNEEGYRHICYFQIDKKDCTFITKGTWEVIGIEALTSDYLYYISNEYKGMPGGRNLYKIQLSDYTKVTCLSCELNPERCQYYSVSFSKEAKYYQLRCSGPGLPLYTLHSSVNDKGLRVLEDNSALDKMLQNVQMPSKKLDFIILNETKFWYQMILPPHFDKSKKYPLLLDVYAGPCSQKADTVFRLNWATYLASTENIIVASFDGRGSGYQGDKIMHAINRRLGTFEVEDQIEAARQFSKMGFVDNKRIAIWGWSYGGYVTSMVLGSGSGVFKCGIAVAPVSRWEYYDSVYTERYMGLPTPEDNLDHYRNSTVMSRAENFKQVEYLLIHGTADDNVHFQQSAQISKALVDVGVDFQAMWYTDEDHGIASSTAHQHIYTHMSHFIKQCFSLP
Procedure, shortened: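 DPP-IV activity was measured at 37 °C as Gly-Pro-AMC (30 µM) cleavage in Tris–HCl pH 7.4 with test compound. Fluorescence was read at excitation 355 nm and emission 460 nm. The initial rate was taken over the first 15 min.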

[6] = target: T2, Glucose-6-phosphatase catalytic subunit 1 (Homo sapiens) (UniProt P35575); assay: Inhibition of glucose-6-phosphatase assessed as inositol phosphate release at 100 uM after 30 mins; conditions: in the assay text read “inorganic phosphate” for “inositol phosphate”
T2 sequence (whole entry): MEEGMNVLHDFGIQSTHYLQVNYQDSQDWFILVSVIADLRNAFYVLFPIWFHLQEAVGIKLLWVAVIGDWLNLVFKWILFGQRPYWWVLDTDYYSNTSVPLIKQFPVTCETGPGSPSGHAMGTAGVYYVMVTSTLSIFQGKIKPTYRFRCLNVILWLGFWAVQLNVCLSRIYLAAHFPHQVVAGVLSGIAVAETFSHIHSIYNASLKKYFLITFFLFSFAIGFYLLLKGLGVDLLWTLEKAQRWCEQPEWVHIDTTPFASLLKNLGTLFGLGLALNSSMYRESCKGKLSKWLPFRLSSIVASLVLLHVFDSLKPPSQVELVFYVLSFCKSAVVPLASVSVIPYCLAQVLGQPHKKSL
Procedure, shortened: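 Glucose-6-phosphatase was assayed in 0.3 M citrate pH 6.0 with 28 mM EDTA, 14 mM NaF, 200 mM glucose-6-phosphate and enzyme protein. After 30 min at 37 °C the reaction was stopped with 10% TCA. Activity was expressed as µmol Pi released per min per mg protein.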

Rattus norvegicus [7] = assay: Antihyperglycemic activity in Sprague-Dawley albino rat streptozotocin-induced beta-cell damaged diabetic model assessed as decrease of blood glucose level at 100 mg/kg, po administered 30 mins before glucose challenge measured after 24 hrs by glucometer; format: functional; parameters: scale not given: the % may be the effect or the level left
Procedure, shortened: (§3)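 Rats were made diabetic with streptozotocin 60 mg/kg ip in 100 mM citrate pH 4.5 after an overnight fast. Animals with glucose 144–270 mg/dl at 48 h were used, 5–6 per group. Compounds were given 100 mg/kg orally in 1.0% gum acacia. Sucrose 2.5 g/kg followed 30 min later. Glucose was read by glucostrips up to 300 min and at 24 h. Non-responders were excluded. Percent activity came from AUC versus control.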

[8] = Inhibition of alpha-glucosidase at 100 uM after 3 mins
Procedure, shortened: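 α-Glucosidase (0.1 mg/mL, purified) was assayed in 67 mM sodium phosphate pH 6.8 with 1.0 mg/mL glutathione. The reaction was started with 3.0 mg/mL pNPG and followed at 405 nm every 30 s for 3 min.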

Rattus norvegicus [9] = assay: Antihyperglycemic activity in Sprague-Dawley albino rat streptozotocin-induced beta-cell damaged diabetic model assessed as decrease of blood glucose level at 100 mg/kg, po administered 30 mins before glucose challenge measured after 5 hrs by glucometer; format: functional; parameters: scale not given: the % may be the effect or the level left; procedure, shortened: as §3
Rattus norvegicus [10] = assay: Antidyslipidemic activity in Charles Foster rat assessed as reduction of Triton WR-1339-induced increase of blood triglyceride level at 100 mg/kg, po after 18 hrs; format: functional; parameters: scale not given: the % may be the effect or the level left
Procedure, shortened: (§4)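 Hyperlipidemia induced by Triton WR-1339, 400 mg/kg ip, in adult male Charles Foster rats (200–225 g), five per group. Compounds were macerated in 0.2% w/v gum acacia, suspended in water and given 100 mg/kg po together with triton. Plasma was obtained by centrifugation at 2500g, 4 °C, 10 min and diluted 1:3 in saline. TC, PL and TG were measured by enzymatic methods.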

Rattus norvegicus [11] = assay: Antidyslipidemic activity in Charles Foster rat assessed as reduction of Triton WR-1339-induced increase of blood total cholesterol level at 100 mg/kg, po after 18 hrs; format: functional; parameters: scale not given: the % may be the effect or the level left; procedure, shortened: as §4
Mus musculus [12] = species on record: Mus musculus; assay: Antihyperglycemic activity in C57BL/KsBom-db db/db mouse assessed as decrease in blood glucose AUC level measured on day 5 by oral glucose tolerance test (reference value: 30730 +/- 3687 %); format: functional; parameters: scale not given: the % may be the effect or the level left
[13] = target: T3, Tyrosine-protein phosphatase non-receptor type 1 (Homo sapiens, UniProt P18031); assay: Inhibition of PTP1B assessed as p-nitrophenolate ion production pretreated for 10 mins measured after 30 mins; procedure, shortened: as §1
T3 sequence (P18031 whole entry): T1 sequence (whole entry)

Rattus norvegicus [14] = assay: Antihyperglycemic activity in po dosed Sprague-Dawley albino rat streptozotocin-induced beta-cell damaged diabetic model assessed as decrease of blood glucose level […] measured after 24 hrs by glucometer; format: functional
Mus musculus [15] = species on record: Mus musculus; assay: Antihyperglycemic activity in C57BL/KsBom-db db/db mouse assessed as decrease in blood glucose AUC level measured on day 10 by oral glucose tolerance test (reference value: 32480 +/- 5098 %); format: functional; parameters: scale not given: the % may be the effect or the level left
Rattus norvegicus [16] = assay: Antidyslipidemic activity in Charles Foster rat assessed as reduction of Triton WR-1339-induced increase of blood phospholipid level at 100 mg/kg, po after 18 hrs; format: functional; parameters: scale not given: the % may be the effect or the level left; procedure, shortened: as §4

SMILES	inhibition [1]	Activity (Rattus norvegicus [2])	inhibition [3]	pIC50 [4]	inhibition [5]	inhibition [6]	Activity (Rattus norvegicus [7])	inhibition [8]	Activity (Rattus norvegicus [9])	Activity (Rattus norvegicus [10])	Activity (Rattus norvegicus [11])	Activity (Mus musculus [12])	pIC50 [13]	ED50 (Rattus norvegicus [14])	Activity (Mus musculus [15])	Activity (Rattus norvegicus [16])
CC1(C)CC(=O)C2=C(C1)NC(C(=O)O)=CC2c1ccc(Br)cc1 (stereo not drawn)	12.3%	31.7%	81.3%	5.28	inactive	inactive	13.6%	inactive	17.8%	–	–	–	–	–	–	–
CC1(C)CC(=O)C2=C(C1)NC(c1ccccc1)=CC2c1ccc(F)cc1 (stereo not drawn)	88.2%	41.3%	14.6%	–	inactive	7.38%	32.3%	inactive	29.9%	-26.34%	-22.45%	-13.2%	5.54	47.3 mg/kg	-32.6%	-18.83%
O=C1CCCC2=C1C(c1ccc(Cl)cc1)C=C(c1ccccc1)N2 (stereo not drawn)	24.7%	24.7%	19.3%	–	inactive	8.21%	16.9%	27.9%	12.9%	-7.89%	-6.7%	–	–	–	–	-5.9%
Cc1ccc(C)c(OCCCC(C)(C)C(=O)O)c1 [GEMFIBROZIL]	–	–	–	–	–	–	–	–	–	-36.21%	-37.56%	–	–	–	–	-39.43%
CC1(C)CC(=O)C2=C(C1)NC(C(=O)O)=CC2c1ccc(Cl)cc1 (stereo not drawn)	25.4%	13.7%	63.4%	5.01	inactive	inactive	12.2%	inactive	16.6%	-11.97%	-17.45%	–	–	–	–	-15.38%
CC1(C)CC(=O)C2=C(C1)NC(c1ccccc1)=CC2c1ccccc1 (stereo not drawn)	41.8%	24.9%	inactive	–	12%	inactive	13.3%	34.3%	17.3%	-16.45%	-17.89%	–	–	–	–	-19.23%
COc1ccc(C2C=C(C(=O)O)NC3=C2C(=O)CC(C)(C)C3)cc1 (stereo not drawn)	35.4%	42.7%	78.3%	5.23	5.7%	inactive	33.2%	11.2%	29.7%	-19.34%	-24.63%	-17.9%	–	48.6 mg/kg	-39.6%	-21.82%
CCOC(=O)C1=CC(c2ccc(F)cc2)C2=C(CC(C)(C)CC2=O)N1 (stereo not drawn)	87.2%	35.9%	61.2%	–	9.8%	inactive	23.4%	15.8%	24.8%	–	–	–	5.33	–	–	–
CC1(C)CC(=O)C2=C(C1)NC(C(=O)O)=CC2c1ccccc1 (stereo not drawn)	28.9%	28.9%	77.3%	5.21	14.6%	17.1%	16.7%	4.6%	18.3%	-13.86%	-8.99%	–	–	–	–	-7.89%
CCOC(=O)C1(O)CC(c2ccc(F)cc2)C2=C(CC(C)(C)CC2=O)O1 (stereo not drawn)	5.3%	15.3%	14.9%	–	inactive	inactive	–	inactive	–	-8.2%	-10.3%	–	–	–	–	-17.2%
CC1(C)CC(=O)C2=C(C1)NC(c1ccccc1)=CC2c1ccc(Cl)cc1 (stereo not drawn)	84.9%	23.5%	5.89%	–	inactive	7.16%	16.4%	12.1%	18.9%	-19.32%	-25.56%	–	5.20	–	–	-22.47%
